Active and inactive are the calls of the source. No cut-off for these calls is given here.
Tests used:
Assay type in all cases: cell-based
Glucocorticoid receptor = target: T1, Glucocorticoid receptor (Homo sapiens, UniProt P04150); assay: Modulation of glucocorticoid receptor in human SKGT4 cells assessed as receptor translocation from cytoplasm to nucleus after 4 hrs by Hoechst staining relative to Dexamethasone
T1 sequence (P04150 whole entry): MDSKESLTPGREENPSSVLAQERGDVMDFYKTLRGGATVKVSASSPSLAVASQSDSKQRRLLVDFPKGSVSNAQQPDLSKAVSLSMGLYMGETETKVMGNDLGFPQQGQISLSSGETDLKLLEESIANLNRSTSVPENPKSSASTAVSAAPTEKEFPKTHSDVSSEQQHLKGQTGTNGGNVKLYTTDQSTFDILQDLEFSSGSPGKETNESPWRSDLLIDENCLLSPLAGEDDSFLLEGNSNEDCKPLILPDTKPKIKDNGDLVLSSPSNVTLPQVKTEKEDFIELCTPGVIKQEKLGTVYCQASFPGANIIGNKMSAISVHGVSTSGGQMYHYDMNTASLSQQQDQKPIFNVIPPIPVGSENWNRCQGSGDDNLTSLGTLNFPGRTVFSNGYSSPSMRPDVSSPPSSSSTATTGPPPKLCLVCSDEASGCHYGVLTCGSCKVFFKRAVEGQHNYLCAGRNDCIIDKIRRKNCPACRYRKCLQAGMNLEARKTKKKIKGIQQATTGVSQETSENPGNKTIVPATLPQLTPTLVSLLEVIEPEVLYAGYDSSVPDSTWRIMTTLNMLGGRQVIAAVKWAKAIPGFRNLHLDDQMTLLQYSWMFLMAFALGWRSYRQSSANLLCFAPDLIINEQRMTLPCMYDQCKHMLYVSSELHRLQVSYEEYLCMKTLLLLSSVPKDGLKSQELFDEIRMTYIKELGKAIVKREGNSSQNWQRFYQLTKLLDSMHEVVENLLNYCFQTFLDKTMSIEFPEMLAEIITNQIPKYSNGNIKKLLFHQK

[1] = target: T2, Glucocorticoid receptor (Homo sapiens) (UniProt P04150); assay: Modulation of glucocorticoid receptor in human SKGT4 cells assessed as receptor translocation from cytoplasm to nucleus at 100 uM after 240 mins by Hoechst staining relative to Dexamethasone
T2 sequence (whole entry): T1 sequence (P04150 whole entry)
How it was run: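 Time course in serum-starved SKGT-4 cells: 100 μM compound for 15, 30, 60, 120 or 240 min in 1% DMSO medium. Fixed, GR immunostained, Hoechst nuclear stain, high-content imaging. Background-corrected nuclear/cytoplasmic GR ratio normalised to Dex 100 nM; mean of two experiments in triplicate, compared with 1% DMSO.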

[2] = target: T3, Mineralocorticoid receptor (Homo sapiens) (UniProt P08235); assay: Modulation of mineralocorticoid receptor in human SKGT4 cells assessed as receptor translocation from cytoplasm to nucleus at 50 uM after 4 hrs by Hoechst staining
T3 sequence (whole entry): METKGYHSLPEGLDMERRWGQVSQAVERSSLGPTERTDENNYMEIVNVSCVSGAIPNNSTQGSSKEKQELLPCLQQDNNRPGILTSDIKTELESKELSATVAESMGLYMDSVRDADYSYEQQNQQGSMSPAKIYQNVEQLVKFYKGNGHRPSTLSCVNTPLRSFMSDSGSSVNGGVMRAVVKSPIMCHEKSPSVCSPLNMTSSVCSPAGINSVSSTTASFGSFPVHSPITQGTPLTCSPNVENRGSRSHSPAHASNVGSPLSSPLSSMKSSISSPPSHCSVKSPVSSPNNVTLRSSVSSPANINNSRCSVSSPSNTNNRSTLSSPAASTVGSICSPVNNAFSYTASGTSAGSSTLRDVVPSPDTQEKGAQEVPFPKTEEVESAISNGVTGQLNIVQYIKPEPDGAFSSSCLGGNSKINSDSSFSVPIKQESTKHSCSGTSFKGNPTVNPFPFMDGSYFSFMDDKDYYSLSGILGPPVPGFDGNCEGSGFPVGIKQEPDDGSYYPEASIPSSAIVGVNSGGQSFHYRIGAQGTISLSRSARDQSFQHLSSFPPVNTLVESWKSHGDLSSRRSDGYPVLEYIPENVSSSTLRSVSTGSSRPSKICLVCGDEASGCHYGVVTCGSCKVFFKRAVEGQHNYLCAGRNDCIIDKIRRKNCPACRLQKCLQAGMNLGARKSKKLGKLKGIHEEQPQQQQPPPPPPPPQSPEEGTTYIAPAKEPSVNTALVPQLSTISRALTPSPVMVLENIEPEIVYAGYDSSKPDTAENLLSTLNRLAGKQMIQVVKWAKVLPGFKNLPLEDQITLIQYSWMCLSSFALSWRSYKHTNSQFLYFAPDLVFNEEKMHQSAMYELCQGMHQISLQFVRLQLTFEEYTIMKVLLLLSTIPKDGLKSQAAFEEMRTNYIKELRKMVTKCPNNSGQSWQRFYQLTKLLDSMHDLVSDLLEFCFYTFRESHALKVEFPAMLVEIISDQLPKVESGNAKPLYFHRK

SMILES | EC50 (Glucocorticoid receptor) [µM] | Activity [1] | Activity [2]
C[C@H](CCC(=O)NCc1ccccc1)[C@H]1CC[C@H]2[C@@H]3[C@@H](O)C[C@@H]4C[C@H](O)CC[C@]4(C)[C@H]3CC[C@]12C | 110 |  | 
C[C@H](CCC(=O)NC1CC1)[C@H]1CC[C@H]2[C@@H]3[C@@H](O)C[C@@H]4C[C@H](O)CC[C@]4(C)[C@H]3CC[C@]12C | 7.3 | Active | 
C[C@H](C(=O)O)[C@H]1CC[C@H]2[C@@H]3[C@@H](O)C[C@@H]4C[C@H](O)CC[C@]4(C)[C@H]3CC[C@]12C | 99.7 |  | 
C[C@H](CCC(=O)N1CCOCC1)[C@H]1CC[C@H]2[C@@H]3[C@@H](O)C[C@@H]4C[C@H](O)CC[C@]4(C)[C@H]3CC[C@]12C | 25.3 | Active | 
C[C@H](CCC(=O)N1CCNCC1)[C@H]1CC[C@H]2[C@@H]3[C@@H](O)C[C@@H]4C[C@H](O)CC[C@]4(C)[C@H]3CC[C@]12C | 50.8 |  | 
C[C@H](C#N)[C@H]1CC[C@H]2[C@@H]3[C@@H](O)C[C@@H]4C[C@H](O)CC[C@]4(C)[C@H]3CC[C@]12C | 130 |  | 
C[C@H](CCC#N)[C@H]1CC[C@H]2[C@@H]3[C@@H](O)C[C@@H]4C[C@H](O)CC[C@]4(C)[C@H]3CC[C@]12C | 101 |  | 
C[C@H](CCC(=O)O)[C@H]1CC[C@H]2[C@@H]3[C@@H](O)C[C@@H]4C[C@H](O)CC[C@]4(C)[C@H]3CC[C@]12C |  |  | inactive
CC(NC(=O)CC[C@@H](C)[C@H]1CC[C@H]2[C@@H]3[C@@H](O)C[C@@H]4C[C@H](O)CC[C@]4(C)[C@H]3CC[C@]12C)c1ccccc1 (stereo not given in full) | 124 |  | 
C[C@H](CC(=O)O)[C@H]1CC[C@H]2[C@@H]3[C@@H](O)C[C@@H]4C[C@H](O)CC[C@]4(C)[C@H]3CC[C@]12C [NORUCHOLIC ACID] | 105 |  | 
C[C@H](CCC(=O)NCCc1ccccc1)[C@H]1CC[C@H]2[C@@H]3[C@@H](O)C[C@@H]4C[C@H](O)CC[C@]4(C)[C@H]3CC[C@]12C | 109 |  | 
C[C@H](CCC(=O)N1CCN(Cc2ccccc2)CC1)[C@H]1CC[C@H]2[C@@H]3[C@@H](O)C[C@@H]4C[C@H](O)CC[C@]4(C)[C@H]3CC[C@]12C | 5.6 | Active | 
